Results reported in ChEMBL document CHEMBL3351552, “Structure-activity profiles of novel 6-substituted pyrrolo[2,3-d]pyrimidine thienoyl antifolates with modified amino acids for cellular uptake by folate receptors α and β and the proton-coupled folate transporter” (J Med Chem, 2014).
Active and inactive are the calls of the source. The rule behind the calls is not given here.

Tests used:
[1] = biological target: Folate receptor beta (Homo sapiens) (UniProt P14207); assay: Inhibition of [3H]folic acid binding to FRbeta (unknown origin) expressed in Chinese hamster D4 cells; assay type: cell-based
How it was run: (§1)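 RT16 (FRα) or D4 (FRβ) CHO cells (~5 × 10^6) were stripped of bound folate with pH 3.5 acetate/saline, then washed in ice-cold HEPES-buffered saline pH 7.4. Cells were incubated 15 min at 0 °C with 50 nM [3H]folic acid (0.5 Ci/mmol) plus 0–1000 nM unlabeled competitor. Cells were rinsed cold, NaOH-solubilized, and counts normalized to protein. […] Mean ± SE, n=3.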

[2] = biological target: Folate receptor alpha (Homo sapiens) (UniProt P15328); assay: Inhibition of [3H]folic acid binding to FRalpha (unknown origin) expressed in Chinese hamster RT16 cells; assay type: cell-based; how it was run: as §1
[3] = system: R2; assay: Cytotoxicity against Chinese hamster R2 cells assessed as cell growth inhibition incubated up to 96 hrs by Celltiter-blue cell viability assay; assay type: cell-based; conditions: Cricetulus griseus, R2, 96 h
[4] = system: KB; assay: Cytotoxicity against human KB cells assessed as cell growth inhibition incubated up to 96 hrs in presence of 200 nM folic acid by Celltiter-blue cell viability assay; assay type: functional, cell-based
How it was run: (§2)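 Cells plated at ~2500–5000/well in folate-free RPMI with 10% dialyzed FBS, antibiotics, 2 nM LCV and 2 mM L-glutamine, exposed to a range of drug concentrations. RT16 were pre-cultured 3 days in folate-free RPMI. FR dependence was tested in parallel wells containing 200 nM folic acid. Incubation up to 96 h, CellTiter-Blue fluorescence read-out. IC50 taken versus untreated cells.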

[5] = system: KB; assay: Cytotoxicity against human KB cells assessed as cell growth inhibition incubated up to 96 hrs by Celltiter-blue cell viability assay; assay type: functional, cell-based; how it was run: as §2
[6] = system: R2; assay: Cytotoxicity against Chinese hamster R2 cells expressing empty vector assessed as cell growth inhibition incubated up to 96 hrs by Celltiter-blue cell viability assay; assay type: cell-based, Cricetulus griseus; conditions: R2, 96 h
[7] = system: KB; assay: Cytotoxicity against human KB cells assessed as cell growth inhibition incubated up to 96 hrs in presence of 10 uM thymidine by Celltiter-blue cell viability assay; assay type: functional, cell-based
How it was run: (§3)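 KB cells grown in complete folate-free RPMI 1640 with 2 nM LCV over a range of drug concentrations, with added thymidine (10 μM), adenosine (60 μM) or AICA (320 μM) as protecting agents. After up to 96 h, density measured by CellTiter-Blue fluorescence and normalized to drug-free cells. Experiments run in triplicate.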

[8] = biological target: T1, Proton-coupled folate transporter (Homo sapiens) (UniProt Q96NT5); assay: Inhibition of PCFT (unknown origin) expressed in Chinese hamster R2/PCFT4 cells assessed as reduction in PCFT-mediated [3H]MTX transport at 10 uM at pH 6.8 and 37 degC incubated for 5 mins; assay type: cell-based
T1 sequence (whole entry): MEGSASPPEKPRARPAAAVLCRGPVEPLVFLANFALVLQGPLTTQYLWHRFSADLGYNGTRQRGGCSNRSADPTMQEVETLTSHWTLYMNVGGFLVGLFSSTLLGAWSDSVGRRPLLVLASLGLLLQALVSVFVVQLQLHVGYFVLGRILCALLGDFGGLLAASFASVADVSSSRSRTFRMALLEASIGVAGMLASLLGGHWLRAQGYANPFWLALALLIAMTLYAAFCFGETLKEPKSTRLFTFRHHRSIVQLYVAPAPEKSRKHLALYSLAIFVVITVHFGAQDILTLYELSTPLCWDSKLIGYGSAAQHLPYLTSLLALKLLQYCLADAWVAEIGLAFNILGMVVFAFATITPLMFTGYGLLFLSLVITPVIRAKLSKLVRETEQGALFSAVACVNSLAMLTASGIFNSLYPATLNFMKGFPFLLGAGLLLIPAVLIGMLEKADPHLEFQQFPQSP
How it was run: (§4)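 Uptake was quenched with ice-cold DPBS, cells washed and solubilized in 0.5 N NaOH. Radioactivity was expressed per mg protein and normalized to untreated controls. Mean ± SE of three experiments.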

[9] = system: KB; assay: Cytotoxicity against human KB cells assessed as cell growth inhibition incubated up to 96 hrs in presence of 60 uM adenosine by Celltiter-blue cell viability assay; assay type: functional, cell-based; how it was run: as §3
[10] = system: KB; assay: Cytotoxicity against human KB cells assessed as cell growth inhibition incubated up to 96 hrs in presence of 320 uM AICA by Celltiter-blue cell viability assay; assay type: functional, cell-based; how it was run: as §3
[11] = biological target: T1, Proton-coupled folate transporter (Homo sapiens); assay: Inhibition of PCFT (unknown origin) expressed in Chinese hamster R2/PCFT4 cells assessed as reduction in PCFT-mediated [3H]MTX transport at 10 uM at pH 5.5 and 37 degC incubated for 5 mins; assay type: cell-based; how it was run: as §4
[12] = biological target: T2, Proton-coupled folate transporter (Homo sapiens, UniProt Q96NT5); assay: Inhibition of PCFT (unknown origin) expressed in Chinese hamster R2/PCFT4 cells assessed as reduction in PCFT-mediated [3H]MTX transport at pH 5.5 and 37 degC incubated for 5 mins; assay type: cell-based
T2 sequence (Q96NT5 whole entry): T1 sequence (whole entry)

[13] = biological target: T1, Proton-coupled folate transporter (Homo sapiens); assay: Inhibition of PCFT (unknown origin) expressed in Chinese hamster R2/PCFT4 cells assessed as reduction in PCFT-mediated [3H]MTX transport at 1 uM at pH 5.5 and 37 degC incubated for 5 mins; assay type: cell-based; how it was run: as §4
[14] = biological target: T1, Proton-coupled folate transporter (Homo sapiens); assay: Inhibition of PCFT (unknown origin) expressed in Chinese hamster R2/PCFT4 cells assessed as reduction in PCFT-mediated [3H]MTX transport at 1 uM at pH 6.8 and 37 degC incubated for 5 mins; assay type: cell-based; how it was run: as §4

Folate receptor alpha (Homo sapiens), sequence (P15328 25-234 limits assumed): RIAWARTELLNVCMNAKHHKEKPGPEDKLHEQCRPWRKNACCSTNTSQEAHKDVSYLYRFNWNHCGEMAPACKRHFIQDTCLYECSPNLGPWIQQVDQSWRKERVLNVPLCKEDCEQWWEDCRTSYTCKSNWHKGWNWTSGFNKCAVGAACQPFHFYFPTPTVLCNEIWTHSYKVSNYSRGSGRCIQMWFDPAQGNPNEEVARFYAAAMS
Folate receptor beta (Homo sapiens), sequence (P14207 17-230 limits assumed): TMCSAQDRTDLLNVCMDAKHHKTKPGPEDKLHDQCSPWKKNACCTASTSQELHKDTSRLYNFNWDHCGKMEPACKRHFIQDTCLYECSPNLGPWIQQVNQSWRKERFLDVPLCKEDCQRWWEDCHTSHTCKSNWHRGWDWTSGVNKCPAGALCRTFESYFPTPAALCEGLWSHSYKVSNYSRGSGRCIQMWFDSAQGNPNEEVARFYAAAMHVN

Row | SMILES | inhibition [1] | inhibition [2] | IC50 [3] [nM] | IC50 [4] [nM] | IC50 [5] [nM] | IC50 [6] [nM] | growth inhibition (GI) [7] | inhibition [8] [%] | growth inhibition (GI) [9] | growth inhibition (GI) [10] | inhibition [11] [%] | Ki [12] [nM] | inhibition [13] [%] | inhibition [14] [%]
1 | Nc1nc(=O)c2nc(CNc3ccc(C(=O)N[C@@H](CCC(=O)O)C(=O)O)cc3)cnc2[nH]1 | Active | Active | – | – | – | – | – | – | – | – | – | – | – | –
2 | Nc1nc2[nH]c(CCCc3ccc(C(=O)N[C@@H](CC(=O)O)C(=O)O)s3)cc2c(=O)[nH]1 | Active | Active | > 1000 | > 1000 | > 1000 | > 1000 | – | – | – | – | – | – | – | –
3 | CN(Cc1cnc2nc(N)nc(N)c2n1)c1ccc(C(=O)N[C@@H](CCC(=O)O)C(=O)O)cc1 [METHOTREXATE] | inactive | inactive | – | – | – | > 1000 | – | – | – | – | – | – | – | –
4 | Nc1nc2[nH]c(CCCc3ccc(C(=O)O)s3)cc2c(=O)[nH]1 | Active | Active | > 1000 | > 1000 | > 1000 | > 1000 | – | – | – | – | – | – | – | –
5 | Nc1nc2[nH]c(CCCc3ccc(C(=O)N[C@@H](CCCC(=O)O)C(=O)O)s3)cc2c(=O)[nH]1 | Active | Active | > 1000 | > 1000 | 9 | > 1000 | Active | 30 | inactive | inactive | 75 | 1600 | 10 | –
6 | CCC[C@H](NC(=O)c1ccc(CCCc2cc3c(=O)[nH]c(N)nc3[nH]2)s1)C(=O)O | Active | Active | > 1000 | > 1000 | > 1000 | > 1000 | – | 30 | – | – | 70 | 2900 | 25 | –
7 | Nc1nc2[nH]c(CCCc3ccc(C(=O)NCCCC(=O)O)s3)cc2c(=O)[nH]1 | Active | Active | > 1000 | > 1000 | > 1000 | > 1000 | – | – | – | – | – | – | – | –
8 | Nc1nc2[nH]c(CCCc3ccc(C(=O)N[C@@H](CCC(=O)O)C(=O)O)s3)cc2c(=O)[nH]1 | Active | Active | – | > 1000 | – | – | Active | 70 | inactive | inactive | 95 | – | 80 | 20
